Compound activity deposited in PubChem by several laboratories.
Shown are actives, neighbours in structure and some others; about 4% of the full set was active somewhere.
CHOP inh – inhibitors of CHOP induction in ER stress response. CHO-K1 CHOP-promoter luciferase, tunicamycin-induced, 15-18 h. hit rate 3.8% among 220,000. inhibition, % at 10 µM. AID 2732;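 active means compounds that reduced the stress-induced luciferase reporter signal by more than about 70% of percent inhibition, limit read from the data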;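 further: 0% = tunicamycin plus vehicle and 100% = wells without tunicamycin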
S1P3 antag – blocks the human S1P3 receptor; hit rate 0.27% among 170,000; CHO S1P3 NFAT-BLA reporter, FRET fluorescence, antagonist mode; inhibition, % at 4.98 µM; AID 485;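 active means inhibition above the plate cutoff, the mean inhibition of test wells on that plate plus 3 SD, cut at about 28% in these data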;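 further: cells challenged with S1P at its EC80 of 0.8 µM; blue over green emission ratio from cleaved BLA substrate after 4 h stimulation; 0% = S1P-stimulated wells and 100% = unstimulated DMSO-only wells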
Target sequence (Q99500 whole entry, looked up): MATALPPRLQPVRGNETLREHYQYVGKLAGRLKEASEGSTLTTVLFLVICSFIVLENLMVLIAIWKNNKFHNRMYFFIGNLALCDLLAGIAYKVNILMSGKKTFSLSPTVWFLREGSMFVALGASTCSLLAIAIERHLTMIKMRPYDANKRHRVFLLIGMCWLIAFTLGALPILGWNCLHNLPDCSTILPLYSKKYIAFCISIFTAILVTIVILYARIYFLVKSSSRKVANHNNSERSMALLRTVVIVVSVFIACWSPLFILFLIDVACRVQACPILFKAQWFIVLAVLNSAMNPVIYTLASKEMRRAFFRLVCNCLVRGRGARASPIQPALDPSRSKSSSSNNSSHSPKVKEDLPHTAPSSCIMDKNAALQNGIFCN
Mdm2 ligase inh – inhibitors of human Mdm2 E3 ubiquitin ligase; Q00987; cell-based MDM2 ubiquitination luciferase reporter, 2 h; 0 = plate control, 100 = twice control, blank-subtracted; signal enhancement, % at 5 µM; hit rate 0.11% among 210,000; AID 1230;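 active means signal enhancement of 30% or more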;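 further: luminescence tracks abundance of the self-degrading MDM2-luciferase fusion protein; higher signal means inhibition of MDM2 E3 ligase activity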
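system = mammalian cells stably expressing self-ubiquitinating, self-degrading MDM2 E3–luciferase fusion | quantity = 2000 cells per well seeded | incubation = 4 h cell settling then 2 h compound exposure, 37 °C | signal = SteadyLite luminescence, 15 min reagent step | benchmarks = plate control and blank wells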
Hsp70 activator – transcriptional activators of Hsp70; HeLa Hsp70 promoter luciferase reporter, luminescence; scaled: vehicle 0, proteasome-inhibitor control 100%; activation, % at 10 µM; hit rate 0.04% among 200,000; AID 1203;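 active means activation above the mean across all tested compounds plus 3 SD, cutoff set per campaign, cut at about 5.5% in these data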;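 further: 100% = MG132 at 30 µM as the positive control and 0% = DMSO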
An asterisk follows results filed as active; . = not tested or not shown.

SMILES | CHOP inh | S1P3 antag | Mdm2 ligase inh | Hsp70 activator
COc1ccccc1C(=O)Nc1ccc(N2CCCCC2)cc1 | 2 | . | -7 | 0
CCc1nnc(NC(=O)Cn2nc(-c3ccccc3OC)ccc2=O)s1 | 70* | -18 | -7 | -1
CCOC(=O)/C(C(=O)Nc1ccccc1Br)=C1/NC(C)(C)Cc2ccccc21 | 6 | -2 | 19 | 0
Nc1nc(-c2ccc3c(c2)CCO3)cs1 | -33 | 0 | -16 | 0
CC(C)(C)c1ccc(S(=O)(=O)NCC(=O)Nc2ccc(-c3nc4ccccc4s3)cc2)cc1 | 96* | . | -15 | 0
COc1ccc(N=C/C=C2/C=C(c3ccccc3)OC(C)(C)O2)cc1 | 94* | -10 | 5 | 0
CC1CCN(C(=O)Cn2c(=O)n(Cc3ccc4c(c3)OCO4)c(=O)c3ccccc32)CC1 | 11 | 11 | 0 | 0
O=C(OC(C(=O)NCC1CCCO1)c1ccccn1)c1cccs1 (stereo unspecified) | 16 | . | -11 | 0
Nc1cc(-c2ccc(Br)cc2)nn1S(=O)(=O)c1ccccc1 | 72* | -8 | -7 | 0
CC1CCc2c(sc3ncn(N)c(=N)c23)C1 (stereo unspecified) | 15 | 4 | -9 | .
COc1ccc2cc(C)c(SCC(=O)Nc3cc(C)on3)nc2c1 | 84* | -23 | 12 | 0
COc1ccccc1C(=O)N(Cc1nc(-c2ccc(Cl)cc2)no1)C(C)C | 75* | -9 | -9 | 0
CC(C)(CN1CCCCC1)NS(=O)(=O)c1ccc(Cl)cc1 | 24 | 5 | -14 | 0
O=C(Cn1cc(C(F)(F)F)ccc1=O)Nc1cccc(S(=O)(=O)N2CCOCC2)c1 | -9 | -38 | -9 | 0
CCN1C(=O)C(C(=O)c2ccccc2)SC1=S (stereo unspecified) | 12 | -7 | -6 | 0
CCN1CCN(CC(=O)Nc2ccc(Cl)c(S(=O)(=O)N(C)C)c2)CC1 | 8 | -19 | 6 | 0
CCOC(=O)c1c(C)[nH]c(-c2csc(N)n2)c1C | -11 | 10 | -14 | 0
CCn1nc(C)c(CNC(=O)CC2C(=O)NCCN2CC(C)(C)C)c1C (stereo unspecified) | 12 | 0 | -2 | 0
N#Cc1ccccc1/C=N/Nc1nc(-c2ccccc2)c2cc(Cl)ccc2n1 | 89* | . | 7 | 0
CC(NC(=O)c1cc(COc2c(F)cccc2F)on1)c1cnn(-c2ccccc2)c1 (stereo unspecified) | -9 | 9 | -16 | 0
O=C(OCc1nnc(-c2ccccc2)o1)c1ccc2c(c1)OCCO2 | 76* | -30 | -2 | 0
CCN1CC(c2ccccc2)C(c2ccc(Cl)cc2)=N1 (stereo unspecified) | 79* | 12 | -4 | 0
Cc1cc(C)c(NC(=O)CSc2nc3ccc(NC(=O)CSc4nnnn4Cc4ccccc4)cc3s2)c(C)c1 | . | . | . | 0
Cc1ccc(C)c(S(=O)(=O)Nc2ccc(O)c(Sc3ncn[nH]3)c2)c1 | 6 | -13 | 0 | .
CCOC(=O)/C(C#N)=C/Nc1cc(C(C)(C)C)sc1C(C)=O | -24 | 2 | -11 | .
SMILES | CHOP inh | S1P3 antag | Mdm2 ligase inh | Hsp70 activator
O=C1C(Cl)=C(N2CCCCC2)C(=O)N1c1ccccc1Cl | 60 | 4 | -1 | -1
CC1CCCCN1C(=O)c1cc2nc(-c3ccccc3)cc(-c3ccccc3)n2n1 (stereo unspecified) | 82* | . | -2 | -1
COc1cc(NC(=O)C(=O)NNC(=O)C2CCCCC2)c(OC)cc1Cl | 85* | -2 | -4 | 0
Cc1ccc(NC(=O)CSc2ncccc2C(=O)Oc2cccc([N+](=O)[O-])c2)cc1Cl | -18 | 6 | -12 | 0
Oc1ccc(C[C@@H]2CNC(=S)N2CCc2cc(C(F)(F)F)cc(C(F)(F)F)c2)cc1 | 80* | . | 19 | .
COc1ccc(-c2noc(CN(C(=O)c3c(-c4ccccc4Cl)noc3C)C(C)C)n2)cc1 | 72* | 5 | 13 | 0
CCOc1ccc(-c2csc(Cn3c(CN4CCN(C)CC4)nc4ccccc4c3=O)n2)cc1 | 2 | 10 | -12 | 0
CC(C)CCOc1ccc(/C=C2\CCn3c2nc2cc(C(=O)O)ccc2c3=O)cc1 | 90* | -8 | -20 | 0
CN(C(=O)COC(=O)CNC(=O)c1ccc(Cl)cc1Cl)c1ccccc1 | 18 | 13 | -1 | 0
OC(COC(c1ccccc1)c1ccccc1)CN1CCc2ccccc2C1 (stereo unspecified) | 42 | 21 | -1 | 0
O=C1c2ccccc2C(=Nc2ccccc2)C1c1cccc(Br)c1 (stereo unspecified) | 72* | . | -7 | 1
O=C(COC(=O)CNS(=O)(=O)c1c(Cl)cccc1Cl)Nc1ccccc1Sc1ccccc1 | 45 | 12 | -12 | 0
COc1ccc(NS(=O)(=O)c2cc(NC(=O)[C@@H](NC(N)=O)C(C)C)ccc2C)cc1 | -7 | 5 | . | .
CN(C)S(=O)(=O)c1cccc(-n2sc3ccccc3c2=O)c1 | 93* | -6 | -22 | 0
O=S(=O)(c1ccc(Cl)cc1)N1CCN(C(=S)Nc2ccc(F)c(Cl)c2)CC1 | 78* | 10 | -11 | 0
Oc1c(N=Nc2ccccn2)ccc2ccccc12 | 80* | . | -50 | 0
COC(=O)C1=C(C(=O)OC)[C@@H]2N(C)c3ccc(OC)cc3[C@@]23C[C@@H](C(=O)OC)N=C3N1 | -14 | . | 36* | .
O=C1c2[nH]nc(-c3ccccc3O)c2C(c2cccc(Cl)c2)N1CC1CCCO1 (stereo unspecified) | 52 | 14 | 6 | 0
COc1ccc(CC(=O)NCc2nc(-c3ccccc3)no2)cc1 | 8 | -5 | -7 | 0
COc1ccc(N2CCN(C(=O)CC34CC5CC(CC(C5)C3)C4)CC2)c([N+](=O)[O-])c1 | 43 | -9 | . | 0
c1ccc(CC2CCN(Cc3nc(-c4ccccc4)no3)CC2)cc1 | 92* | -16 | -7 | 0
COc1ccc(/C=N/Nc2ccc([N+](=O)[O-])cc2S(=O)(=O)N2CCN(C)CC2)cc1 | 71* | -7 | -22 | 0
O=C(NCCc1ccccc1)c1cc(S(=O)(=O)N2CCOCC2)ccc1F | 9 | . | -15 | 0
N#C/C(=C\c1cccc([N+](=O)[O-])c1)C(=O)NCc1ccc(Cl)cc1 | 92* | -6 | 0 | 0
Cc1ccc(NC(=O)c2sc3ccccc3c2Cl)nc1 | 94* | . | -4 | 0
SMILES | CHOP inh | S1P3 antag | Mdm2 ligase inh | Hsp70 activator
COc1ccc(-c2cc(=O)oc3cc(OC(=O)C4CCCCC4)c(Cl)cc23)cc1 | 58 | 1 | -11 | 0
Cc1ccc(C(=O)NN2C(=O)/C(=C/c3cccn3C)SC2=S)cc1 | -22 | 2 | 30* | 0
Cc1ccc(Nc2nc(N)[nH]c(=O)c2N=O)cc1 | 18 | -15 | -1 | .
COc1ccc(NC(=O)Cn2c(-c3ccccc3)cn(-c3ccc(C)cc3)c2=O)cc1 | 72* | . | -13 | 0
Cc1cc(C(=O)OCC(=O)Nc2cccc(S(=O)(=O)N(C)C)c2)c(C)o1 | 5 | 1 | -5 | .
CCc1ccc2[nH]c(=O)c(C(c3nnnn3CC3CCCO3)N3CCCc4ccccc43)cc2c1 (stereo unspecified) | 84* | -14 | -11 | 0
Oc1ccc(N=Nc2c(O)ccc3ccccc23)cc1 | 92* | . | 1 | 0
COc1ccc(/C=N/NC(=O)c2cc(-c3ccc4c(c3)OCO4)n[nH]2)cc1OC | 20 | -6 | -13 | 0
COc1ccc(CCC(C)Nc2ccc(F)cc2)cc1 (stereo unspecified) | 88* | . | 2 | 0
